In PMC3561764 (Nature, 2007):
No end group written: not given here.

Experiments:
[1] = system: EGFR kinase domain attached to lipid vesicles; experiment: vesicle-based kinase assay; format: biochemical; conditions: wild type kinase 3.5 μM, substrate peptide 1 mM, Fig. 2c
In short: (§1)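 Wild-type EGFR kinase domain assayed either free in solution at 14 μM, or tethered to lipid vesicles at 3.5 μM. Vesicle tethering raises the local kinase concentration and promotes asymmetric dimer formation. Substrate peptide was held at 1 mM in all runs. Activity is reported as initial velocity normalised by kinase concentration.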

[2] = system: EGFR kinase domain K799E mutant; experiment: interaction with K799E mutant kinase domain; format: binding; conditions: Supplemental Figure 5
EGFR kinase domain = experiment: crystal structures of EGFR kinase domain/Mig6 peptide complexes; format: binding; conditions: 25-residue epitope, residues 337–361
[3] = target: EGFR kinase domain, wild type (UniProt P00533 696-1022); experiment: fluorescence polarisation
EGFR [4] = conditions: ref [3],[5],[12]; cited from earlier work
EGFR [5] = conditions: mouse skin; ref [8]; cited from earlier work
[6] = target: wild type EGFR kinase domain (Homo sapiens, UniProt P00533); experiment: kinase assay in solution, wild type; format: biochemical; conditions: kinase 14 μM, substrate peptide 1 mM, Fig. 3b
In short: as §1

25-residue peptide: 25-residue peptide (residues 340–364), which lacks 3 residues in the N-terminal portion of Mig6^segment 1
inhibition of the kinase domain attached to lipid vesicles, in words [1]: much less potent

Mig6^segment 1: 25-residue epitope of Mig6 sufficient for binding to the EGFR kinase domain (residues 337–361)
effect of K799E kinase mutation on interaction with Mig6^segment 1 [2]: does not affect the conformation of the kinase domain or its interaction
binding to the EGFR kinase domain (crystal structures) (EGFR kinase domain): sufficient for binding to the EGFR kinase domain

B1: 30-residue fluorescein-labeled Mig6 peptide (residues 334–363) M346L (peptide, UniProt Q9UJM3 334-363, looked up)
peptide: SPKSLPSYLNGVLPPTQSFAPDPKYVSSKA
modifications: also: fluorescein label, position not given here
binding result [3]: binds

B2: Mitogen-induced gene 6 (protein, UniProt Q9UJM3 1-462, looked up)
chain: MSIAGVAAQEIRVPLKTGFLHNGRAMGNMRKTYWSSRSEFKNNFLNIDPITMAYSLNSSAQERLIPLGHASKSAPMNGHCFAENGPSQKSSLPPLLIPPSENLGPHEEDQVVCGFKKLTVNGVCASTPPLTPIKNSPSLFPCAPLCERGSRPLPPLPISEALSLDDTDCEVEFLTSSDTDFLLEDSTLSDFKYDVPGRRSFRGCGQINYAYFDTPAVSAADLSYVSDQNGGVPDPNPPPPQTHRRLRRSHSGPAGSFNKPAIRISNCCIHRASPNSDEDKPEVPPRVPIPPRPVKPDYRRWSAEVTSSTYSDEDRPPKVPPREPLSPSNSRTPSPKSLPSYLNGVMPPTQSFAPDPKYVSSKALQRQNSEGSASKVPCILPIIENGKKVSSTHYYLLPERPPYLDKYEKFFREAEETNGGAQIQPLPADCGISSATEKPDSKTKMDLGGHVKRKHLSYVVSP
modifications: full-length C-terminal Myc tag
binding to activated EGFR compared with unliganded receptor (EGFR [4]): bind more tightly to activated EGFR than to the unliganded receptor
inhibition of EGFR-mediated signals (EGFR [5]): inhibits EGFR-mediated signals in mouse skin

B3: Mig6^segment 1–2 (Y358A) (peptide, UniProt Q9UJM3 336-412, looked up, variant M346L Y358A)
chain: KSLPSYLNGVLPPTQSFAPDPKAVSSKALQRQNSEGSASKVPCILPIIENGKKVSSTHYYLLPERPPYLDKYEKFFR
inhibition of basal activity of wild type kinase domain in solution, in words [6]: does not show any inhibition
